Sampled rows, rich in hits. Any-hit rate of the full collection: about 3.2%.
NR2E3 ag-1 – NR2E3 agonists in two-hybrid cells, primary screen, cell-based, luminescence, CHO-S, Gal4-NCOR/VP16-NR2E3; Photoreceptor-specific nuclear receptor (Homo sapiens), Q9Y5X4; luciferase; inhibition of corepressor binding, % at 3.98 µM; actives 0.35% (n = 360,000);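 active means inhibition above the mean of all tested compounds plus 3 SD, cut at about 70% in these data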;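 further: 0% = DMSO with NR2E3 transfected cells and 100% = cells lacking NR2E3 construct; higher means lower luciferase signal from less NR2E3 corepressor binding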
Target sequence (Q9Y5X4 whole entry, looked up, the tested form may be a part): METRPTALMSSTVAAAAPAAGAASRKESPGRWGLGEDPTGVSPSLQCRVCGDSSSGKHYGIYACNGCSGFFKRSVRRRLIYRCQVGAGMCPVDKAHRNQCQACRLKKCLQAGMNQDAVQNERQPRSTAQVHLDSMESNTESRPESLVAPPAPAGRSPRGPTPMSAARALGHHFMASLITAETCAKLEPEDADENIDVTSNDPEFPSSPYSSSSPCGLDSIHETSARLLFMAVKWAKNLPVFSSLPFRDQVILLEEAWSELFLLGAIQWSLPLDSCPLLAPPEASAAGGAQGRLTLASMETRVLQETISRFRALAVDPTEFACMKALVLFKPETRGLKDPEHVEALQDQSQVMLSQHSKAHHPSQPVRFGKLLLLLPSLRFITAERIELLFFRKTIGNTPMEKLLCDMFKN
SMARCA2 act – SMARCA2 (BRM) function activators, primary screen, cell-based, luminescence, high throughput; actives 1% (n = 370,000); AID 652017, 2013; MG213 cells, MMTV-luciferase reporter, dexamethasone, overnight; activation, % at 9.1 µM; in the data active means activation above about 7.8%;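 further: 0% = vehicle wells and 100% = reference activator wells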
NR2E3 ag-2 – inhibitors of NR2E3-RetCOR corepressor binding, primary screen, NR2E3 agonist project, biochemical, TR-FRET, GST-NR2E3, biotin-RetCOR; Photoreceptor-specific nuclear receptor (Homo sapiens), Q9Y5X4; 1536-well; inhibition of corepressor binding, % at 4.78 µM; actives 0.12% (n = 320,000);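 active means percent inhibition above the cutoff of mean plus 3 SD of all tested compounds, set per screening campaign, cut at about 20% in these data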;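 further: 0% = DMSO wells and 100% = biotin wells as full block of FRET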
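Material: NR2E3–RetCOR corepressor complex | Quantity: 1.35 nM GST-tagged NR2E3 final | Schedule: 5 h at 4 °C | Replication: Singlicate compound wells | Reagent: RetCOR corepressor, biotinylated, 7 nM | Controls: Biotin wells as high control, 0.6% DMSO wells as low control | Signal: TR-FRET, Eu(K)-anti-GST donor, streptavidin-D2 acceptor, ex 340, em 617/671 nm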
DAX1 inh-1 – DAX1 (NR0B1) inhibitors on StAR promoter, primary screen, cell-based, luminescence, SF-1 (NR5A1), full-length DAX-1; HEK293T StAR-luciferase reporter, SF-1/DAX-1 repression relief; inhibition, % at 6.8 µM; actives 1.1% (n = 370,000); AID 652010, 2013;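 active means inhibition above the mean over all tested compounds plus 3 SD, cut at about 3.6% in these data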;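 further: 0% = DAX-1 cells with DMSO and 100% = cells lacking DAX-1 with DMSO; higher inhibition means more luminescence from relief of DAX-1 repression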
GASC-1 inh – inhibitors of GASC-1 histone demethylase, primary screen, biochemical, fluorescence, DELFIA europium; inhibition, % at 2.35 µM; GST-JMJD2C(1-420) H3K9me3 demethylation; actives 0.069% (n = 330,000); Lysine-specific demethylase 4C (Homo sapiens), Q9H3R0;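 active means more than half of a compound's replicate wells show inhibition beyond 50%, single wells judged on their own value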;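 further: signal counts dimethyl H3K9 product captured on neutravidin plate; 0% = median of DMSO wells and 100% = 0.3 times that DMSO median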
DAX1 inh-2 – DAX1 (NR0B1) inhibitors, primary screen, cell-based, HEK293, Gal4-DAX1, luciferase luminescence | Nuclear receptor subfamily 0 group B member 1 (Homo sapiens), P51843 | HEK293 Gal4-DAX1 luciferase reporter | inhibition, % at 6.75 µM | actives 0.99% (n = 340,000) | AID 504766, 2011;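 active means inhibition above the mean over all tested compounds plus 3 SD, cut at about 4.2% in these data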;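 further: 0% = DAX1-transfected cells with DMSO and 100% = empty-vector control cells with DMSO; inhibition shows as a rise in luminescence from relieved DAX1 repression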
* = called active by the depositor; x = no result given.

SMILES	NR2E3 ag-1	SMARCA2 act	NR2E3 ag-2	DAX1 inh-1	GASC-1 inh	DAX1 inh-2
CCOC(=O)CN1C(=O)S/C(=C\c2ccc(-c3ccc(C(=O)O)c(Cl)c3)o2)C1=O	-9.7	-2.2	2.8	0.0	-9.7	-1.1
Cc1cc(C)cc(C(=O)O/N=C(\N)c2ccc(Br)cc2)c1	-19.9	-2.5	-3.6	0.0	-1.1	-1.4
O=C1/C(=C\c2cccs2)Sc2ccc3ccccc3c21	-115.3	5.0	1.3	4.0*	-4.0	5.2*
CCOC(=O)CC(=O)CSc1nc(CC)c(C)cc1C#N	-5.7	-4.7	2.0	-0.2	9.5	2.5
COc1ccccc1NS(=O)(=O)c1cccc(C(=O)NCC(c2ccccc2OC)N2CCCC2)c1 (stereo not drawn)	-8.6	-2.2	3.2	4.3*	11.9	2.2
Cc1ccc(/C=N/N=C/c2ccc(C)cc2)cc1	-8.3	6.2	-1.4	0.0	11.6	-0.3
CCOC(=O)[C@]12CCC=C1N(CCC1=CCCCC1)C(=O)[C@H](CC(=O)N1CCSCC1)C2	-20.1	-2.5	x	4.1*	x	x
CC(C)(C)NC(=O)Cn1c(SCC(=O)NC2CC2)nc2ccccc21	-35.7	-3.2	5.1	0.2	-1.3	4.7*
C=CCN1C[C@@H](COCc2ccccc2)Oc2cccc(F)c2S1(=O)=O	x	-2.4	x	-0.5	x	x
COc1ccccc1NC(=O)NNC(=O)c1ccncc1	-11.1	-6.8	x	3.8*	x	-1.6
Cc1[nH]c2ccccc2c1/C=C/c1cc[n+](C)cc1	-17.6	-1.3	x	-0.5	-24.3	0.5
CCOC(=O)c1ccc(-n2c(CN3CCC(C(N)=O)CC3)nc3ccc([N+](=O)[O-])cc3c2=O)cc1	-31.2	4.7	0.7	-0.8	4.3	4.0
Cc1cc(NCCOCCO)n2ncc(-c3ccc(Cl)cc3)c2n1	-27.5	-1.8	-2.9	3.7*	-10.4	3.9
COc1ccccc1OCC(=O)Nc1ccc2c(c1)OCCO2	24.4	2.4	-0.4	0.7	7.2	1.1
Cc1n[nH]c(C)c1S(=O)(=O)NCCc1c[nH]c2ccccc12	x	-2.6	x	0.3	x	x
Cc1cc(SCCOc2ccccc2)nc(N)n1	-63.4	0.1	-1.2	1.6	-12.7	5.1*
Cc1nn(C)c(N)c1C(O)(c1nccn1C)C(F)(F)F (stereo not drawn)	-5.1	0.6	3.0	-0.4	80.6*	0.8
N#CCCn1nnc2ccccc21	-26.6	-1.9	-1.3	0.1	-35.2	0.4
Cc1ccc(NC(=O)c2ccccc2F)c(NC(=O)c2ccccc2F)c1	-12.0	7.3	-3.0	-0.3	-5.4	7.6*
COc1cccc(OCc2cc(C(=O)NC3CCOCC3)no2)c1	-89.5	3.1	1.4	2.6	-6.1	1.2
COc1ccc(Cl)cc1C(=O)Nc1ccc2c(c1)OCCO2	-100.1	3.2	x	1.9	11.1	8.4*
Cc1ccc(NC(=O)c2nsc(Cl)c2Cl)cc1	-111.9	2.0	9.8	2.5	-3.0	5.8*
CCOc1ccc(-c2nnc(-c3ccco3)o2)cc1OCC	-67.8	1.3	0.1	1.1	-4.5	7.7*
Cc1cc(C)c(C2C(C#N)=C(N)Oc3n[nH]c(C)c32)cc1CN1CCCC1 (stereo not drawn)	-7.1	7.9*	2.1	-0.8	-28.9	0.5
CC[C@]12CCCN3CCc4c(n(c5ccccc45)C(=O)C1)[C@@H]32	-47.9	-3.7	4.6	-1.8	x	0.5
CCOc1ccccc1C=NN=Cc1ccccc1O	-53.9	-1.6	x	0.3	x	6.8*
Cc1cccc(CCNC(=O)c2ccc3c(c2)ncn3C2CCCCC2)c1	x	0.2	x	0.8	x	x
COc1ccc(CC2(CO)CCN(Cc3cnn(-c4ccccc4OC)c3)CC2)cc1	-6.2	-1.8	7.0	0.5	1.2	5.8*
O=c1c(N2CCOCC2)c(N2CCOCC2)c1=O	2.2	-1.9	1.5	0.4	-37.0	7.2*

Assay outcomes as filed in PubChem BioAssay.
